The record followed here is ChEMBL document CHEMBL1144552, “Synthesis and antitumor activities of a series of novel quinoxalinhydrazides” (Bioorg Med Chem, 2007).

Each structure is given as a SMILES string. Calls of active or inactive are those of the source. The rule behind the calls is not given here.

Assay [1] concerns HT-29. In words: Inhibition of colony formation of human HT29 cells at >=1 uM after 24 hrs. The class given is functional, cell-based. The essentials: (§1)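 Cells were plated at 100 cells/well in 6-well plates and allowed to attach. Serial dilutions were added the next day for 24 h exposure. Cells were then washed in PBS and grown in drug-free medium for 8–10 days until colonies formed. Colonies were fixed in 1% glutaraldehyde for 30 min, stained with 2% crystal violet for 30 min, imaged and counted. Means of at least three independent experiments.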

For assay [2], the system named is LNCaP. Description: Inhibition of colony formation of human LNCap cells at >=1 uM after 24 hrs. Type of assay: functional, cell-based. A digest of the protocol:
as §1

The test system of assay [3] is HCT-116. Description: Cytotoxicity against human HCT116 cells expressing p53 gene after 72 hrs by MTT assay. Type of assay: cell-based. To be noted: HCT-116, 72 h. The essentials:
(§2)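 Monolayer cultures in RPMI 1640 with 10% FBS and 2 mmol/L L-glutamine, 37 °C, 5% CO2, used in exponential growth and checked for mycoplasma by PCR. Cells were seeded in 96-well plates, allowed to attach, then exposed continuously to drug for 72 h. MTT (final 0.5 mg/mL) was added for 4 h at 37 °C, formazan dissolved in DMSO, absorbance read at 570 nm. Triplicate.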

The subject of assay [4] is HT-29. Description: Cytotoxicity against human HT29 cells after 72 hrs by MTT assay. The class given is cell-based. As to conditions: HT-29, 72 h. The essentials:
as §2

The test system of assay [5] is HCT-116. Description: Cytotoxicity against p53 deficient human HCT116 cells after 72 hrs by MTT assay. The class given is cell-based. As to conditions: HCT-116, 72 h. A digest of the protocol: as §2
In assay [6] the test system is LNCaP. Description: Cytotoxicity against human LNCap cells after 72 hrs by MTT assay. The class given is cell-based. The essentials: as §2
A general note: Formazan colour is commonly taken as a measure of viable cells.

The subject of assay [7] is MDA-MB-435. In words: Inhibition of colony formation of human MDA-MB-435 cells at >=1 uM after 24 hrs. Type of assay: functional, cell-based. The essentials: as §1
The test system of assay [8] is HCT-116. In words: Inhibition of colony formation of p53 expressing human HCT116 cells at >=1 uM after 24 hrs. The class given is functional, cell-based. The essentials:
as §1

For assay [9], the system named is HCT-116. Description: Inhibition of colony formation of p53 deficient human HCT116 cells at >=1 uM after 24 hrs. Type of assay: functional, cell-based. The essentials: as §1
In assay [10] the test system is MDA-MB-435. Description: Cytotoxicity against human MDA-MB-435 cells after 72 hrs by MTT assay. Type of assay: cell-based. To be noted: MDA-MB-435, 72 h. A digest of the protocol:
as §2

As usually defined, the IC50 is the concentration needed to halve the response being measured. Regarding `O=C(NNc1nc2cccc(F)c2n2cccc12)c1cnccn1`, the result in assay [1], in [2], in assay [7], in assay [8] and in assay [9] was Active. Besides, the IC50 in assay [3] came out at 0.4 µM; in assay [4] it was 0.3 µM; in assay [5], 0.3 µM; in assay [6], 0.4 µM; in assay [10], 3 µM.
As to `O=C(NNc1nc2cc(F)ccc2n2cccc12)c1cccnc1`, the IC50 in assay [3], in assay [4], in [5] and in assay [10] was over 20 µM throughout.
For `O=C(NNc1nc2ccccc2n2cccc12)C1CSCN1` (centres undefined), the IC50 in assay [3] was 15 µM; in assay [4], 14 µM; in [5], 10 µM; in [10], over 20 µM.
Take `O=C(NNc1nc2cc(F)ccc2n2cccc12)c1cccs1`: the IC50 in assay [3], in [4], in assay [5] and in assay [10] was over 20 µM throughout.
`O=C(NNc1nc2cc(F)ccc2n2cccc12)c1ccco1`: the IC50 in assay [3], in assay [4], in [5] and in assay [10] was over 20 µM in each case.
On to `NCCC(=O)NNc1nc2ccccc2n2cccc12`, for which the IC50 in assay [3], in assay [4], in assay [5] and in assay [10] was over 20 µM each time.
Regarding `O=C(NNc1nc2cc(F)ccc2n2cccc12)c1ccccn1`, the IC50 in assay [3] was over 20 µM; in assay [4] it was 17 µM; in assay [5], over 20 µM; in [6] it was over 20 µM; in [10], over 20 µM.
Take `O=C(NNc1nc2cc(F)ccc2n2cccc12)c1ccccc1F`: the IC50 in assay [3], in [4], in [5] and in [10] was over 20 µM in each case.
With `O=C(NNc1nc2ccccc2n2cccc12)c1c[nH]c2ccccc12`, the IC50 in [3], in assay [4], in assay [5] and in [10] was over 20 µM throughout.
Turning to `COc1ccccc1C(=O)NNc1nc2ccccc2n2cccc12`, the IC50 in assay [3], in [4], in [5] and in assay [10] was over 20 µM throughout.
For the compound `O=C(NNc1nc2cc(F)ccc2n2cccc12)c1cnc2ccccc2n1`, the IC50 in assay [3] came to 8 µM; in assay [4], 13 µM; in [5], 11 µM; in assay [10] it was 15 µM.
Take `O=C(NNc1nc2ccccc2n2cccc12)c1cc2ccccc2[nH]1`: the IC50 in assay [3], in [4], in assay [5] and in [10] was over 20 µM in each case.
As to `O=C(NNc1nc2ccccc2n2cccc12)c1ccc2cc[nH]c2c1`, the IC50 in assay [3], in assay [4], in assay [5] and in [10] was over 20 µM each time.
For the compound `O=C(NNc1nc2cc(F)ccc2n2cccc12)c1cnccn1`, the IC50 was determined as 0.6 µM in [3]; 0.9 µM in [4]; 0.9 µM in [5]; 0.4 µM in assay [6]; 4 µM in assay [10].
